This note sets out measurements from ChEMBL document CHEMBL1127785, “[[omega-(Heterocyclylamino)alkoxy]benzyl]-2,4-thiazolidinediones as potent antihyperglycemic agents” (1994).

Assay [1] concerns Mus musculus. Put plainly: Percent reduction in area under glucose tolerance curve at 300 uM/kg dose in diet of mice. Format: functional. In short, it runs like this: (§1)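 C57 Bl/6 ob/ob mice, 9–10 weeks old at purchase, 6–8 per group, kept at 26 ± 2 °C on a 12 h light/dark cycle. Compound was mixed into powdered diet, given fresh daily for 8 days. Mice were then fasted 5 h and given oral glucose 3 g/kg. Tail blood glucose was measured at 0, 45, 90 and 135 min by hexokinase/G6PDH. Read-out is % AUC reduction vs controls (trapezoid rule), Student's t-test.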

The species named for assay [2] is Mus musculus. Put plainly: No significant effect dose level on blood hemoglobin. Type of assay: functional. The essentials: (§2)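 Blood hemoglobin content was measured in C57 Bl/6 ob/ob mice after 8 days of compound given by dietary admixture. The value is the highest dose (µmol/kg of diet) with no significant reduction in blood hemoglobin.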
Assay [3] has as its system Mus musculus. The assay is described as follows: Percent reduction in area under glucose tolerance curve (AUC) was determined at 3000 umol/kg dose of diet in mice. Format: functional. The essentials: as §1
The species entered for assay [4] is Mus musculus. Put plainly: Antihyperglycemic potency dose producing approximately 25% reduction in area under glucose tolerance curve. Type of assay: functional. The essentials: as §1
Assay [5] deals with Mus musculus. The assay is described as follows: Percent reduction in area under glucose tolerance curve (AUC) was determined at 100 umol/kg dose of diet in mice; IA = No significant activity. Format: functional, organism-based. In short, it runs like this:
as §1

The nature of assay [6]: Selectivity ratio for Antihyperglycemic potency dose and No significant effect dose. Format: functional.
The test system of assay [7] is Mus musculus. The assay is described as follows: Percent reduction in area under glucose tolerance curve (AUC) was determined at 30 umol/kg dose of diet in mice. Type of assay: functional. The essentials: as §1
For assay [8], the system named is Mus musculus. The assay is described as follows: Percent reduction in area under glucose tolerance curve (AUC) was determined at 3 umol/kg dose of diet in mice. Type of assay: functional. In short, it runs like this: as §1
Assay [9] concerns Mus musculus. The assay is described as follows: Percent reduction in area under glucose tolerance curve at 100 uM/kg dose in diet of mice. Format: functional. In short, it runs like this: as §1
Assay [10] has as its system Mus musculus. The assay is described as follows: Percent reduction in area under glucose10 umol/kg dose of diet in mice. Type of assay: functional. The essentials: as §1
The species named for assay [11] is Mus musculus. Put plainly: No significant effect dose level on blood hemoglobin. Format: functional. In short, it runs like this: as §2

SMILES strings stand for the structures. Activity calls are given as the source filed them. The rule behind the calls is not given here.

Consider `Cc1c(C)c2c(c(C)c1O)CCC(C)(COc1ccc(CC3SC(=O)NC3=O)cc1)O2` (centres undefined) [TROGLITAZONE], for which the values for the Reduction in the assay with Mus musculus [1] and with Mus musculus [3] were 20% and 48%, respectively. Moreover, the Dose in the assay listed under Mus musculus [2] was found to be 600 µM/kg; in the assay listed under Mus musculus [4] it was 400 µM/kg. Besides, the Reduction entry in the assay with Mus musculus [5] was “inactive”. Moreover, the Selectivity ratio in [6] is 1.5.

As for `CN(CCOc1ccc(CC2SC(=O)NC2=O)cc1)c1ccccn1` (centres undefined) [ROSIGLITAZONE], the Reduction with Mus musculus [7] is given as 41%; in the assay with Mus musculus [1], 61%; in the assay with Mus musculus [8], 17%; with Mus musculus [9] it was 56%; in the assay on Mus musculus [10], 31%. Besides, the Dose turned out to be 300 µM/kg in the assay filed under Mus musculus [11] and 3 µM/kg in the assay listed under Mus musculus [4]. The Selectivity ratio in [6] worked out at 100.
